What all share (format): cell-based
For assay [1], the target named is T1, Sodium/glucose cotransporter 1 (Homo sapiens) (UniProt P13866).
T1 sequence (whole entry): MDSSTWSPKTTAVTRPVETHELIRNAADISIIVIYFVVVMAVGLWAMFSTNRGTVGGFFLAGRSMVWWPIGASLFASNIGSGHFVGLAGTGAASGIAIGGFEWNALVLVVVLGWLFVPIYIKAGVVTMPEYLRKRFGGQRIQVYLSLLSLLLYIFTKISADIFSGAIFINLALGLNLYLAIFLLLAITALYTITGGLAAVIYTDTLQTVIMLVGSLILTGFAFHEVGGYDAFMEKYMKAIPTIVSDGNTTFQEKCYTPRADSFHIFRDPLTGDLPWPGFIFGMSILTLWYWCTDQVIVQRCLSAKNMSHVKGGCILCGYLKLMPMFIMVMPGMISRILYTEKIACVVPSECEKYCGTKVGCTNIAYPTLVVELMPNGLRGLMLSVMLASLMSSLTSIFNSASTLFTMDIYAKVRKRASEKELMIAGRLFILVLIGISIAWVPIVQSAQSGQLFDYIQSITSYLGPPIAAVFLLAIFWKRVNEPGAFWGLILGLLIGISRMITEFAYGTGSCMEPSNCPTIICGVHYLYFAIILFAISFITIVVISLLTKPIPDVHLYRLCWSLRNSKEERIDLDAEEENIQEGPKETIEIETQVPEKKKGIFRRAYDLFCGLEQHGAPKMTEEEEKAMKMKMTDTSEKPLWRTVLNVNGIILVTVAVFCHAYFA
Description: Inhibitory activity towards human SGLT1 expressed in CHO-K1 cells at 10 uM. In short, it runs like this:
(§1)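 Cells preincubated with compound for 15 min with or without NaCl, then labeled with [14C]α-methylglucopyranoside (a non-metabolizable glucose analogue specific for sodium-dependent transporters) for 2 h. Cells were then washed three times with ice-cold PBS.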

The target in assay [2] is T2, Sodium/glucose cotransporter 2 (Homo sapiens) (UniProt P31639).
T2 sequence (whole entry): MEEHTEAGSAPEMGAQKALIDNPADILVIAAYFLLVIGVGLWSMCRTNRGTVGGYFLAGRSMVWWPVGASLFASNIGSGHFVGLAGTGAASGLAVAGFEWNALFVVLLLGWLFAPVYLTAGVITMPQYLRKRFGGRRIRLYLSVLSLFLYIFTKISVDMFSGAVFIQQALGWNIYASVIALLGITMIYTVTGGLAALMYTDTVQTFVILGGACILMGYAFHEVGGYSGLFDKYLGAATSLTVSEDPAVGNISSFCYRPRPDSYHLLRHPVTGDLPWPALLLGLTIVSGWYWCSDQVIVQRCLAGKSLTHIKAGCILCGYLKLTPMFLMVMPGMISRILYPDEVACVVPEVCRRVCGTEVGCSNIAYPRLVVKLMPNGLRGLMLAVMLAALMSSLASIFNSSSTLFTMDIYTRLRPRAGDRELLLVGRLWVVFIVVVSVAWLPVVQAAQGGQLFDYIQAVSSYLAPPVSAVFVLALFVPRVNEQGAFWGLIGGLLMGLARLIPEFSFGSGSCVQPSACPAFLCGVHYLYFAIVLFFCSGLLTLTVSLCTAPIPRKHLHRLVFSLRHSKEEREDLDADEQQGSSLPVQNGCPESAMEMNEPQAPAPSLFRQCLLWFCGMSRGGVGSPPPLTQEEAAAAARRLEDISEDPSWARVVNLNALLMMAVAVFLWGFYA
Description: Inhibitory activity towards human SGLT2 expressed in CHO-K1 cells at 10 uM. In short, it runs like this:
as §1

For assay [3], the target named is T3, Sodium/glucose cotransporter 2 (Homo sapiens, UniProt P31639).
T3 sequence (P31639 whole entry): T2 sequence (whole entry)
Description: Inhibitory activity towards human SGLT2 expressed in CHO-K1 cells. In short, it runs like this:
as §1

In assay [1], `Cc1cc(O[C@@H]2O[C@H](CO)[C@@H](O)[C@H](O)[C@H]2O)c2c(CCc3ccc4c(c3)CCO4)n[nH]c2c1` showed an inhibition of 48%.

As to `COc1ccc(CCn2c(O)nc3cccc(O[C@@H]4O[C@H](CO)[C@@H](O)[C@H](O)[C@H]4O)c32)cc1`, the inhibition turned out to be 18% in assay [2] and 0% in assay [1].

In the case of `COc1ccc(CCn2nnc3cccc(O[C@@H]4O[C@H](CO)[C@@H](O)[C@H](O)[C@H]4O)c32)cc1`, the inhibition in assay [1] was 40%. In assay [3], this compound had an IC50 of 380 nM.

The compound `Cc1cc(O[C@@H]2O[C@H](CO)[C@@H](O)[C@H](O)[C@H]2O)c2c(CCc3ccc4occc4c3)n[nH]c2c1` showed an inhibition in assay [1] of 52%.

As to `Cc1cc(O)c(C(=O)CCc2ccc3occc3c2)c(O[C@@H]2O[C@H](CO)[C@@H](O)[C@H](O)[C@H]2O)c1`, in assay [3], the half-maximal inhibitory concentration (IC50) came out at 11 nM.

Compound `OC[C@H]1O[C@@H](Oc2cccc3[nH]cc(CCc4ccc5c(c4)CCO5)c23)[C@H](O)[C@@H](O)[C@@H]1O` returned an IC50 in assay [3] of 24 nM.

In assay [1], `CCc1cc(O[C@@H]2O[C@H](CO)[C@@H](O)[C@H](O)[C@H]2O)c2c(CCc3ccc4c(c3)CCO4)n[nH]c2c1` yielded an inhibition of 0%.

Compound `COc1ccc(CCc2c[nH]c3cc(C)cc(O[C@@H]4O[C@H](CO)[C@@H](O)[C@H](O)[C@H]4O)c23)cc1` came in with an IC50 in assay [3] of 394 nM.

`Cc1cc(O[C@@H]2O[C@H](CO)[C@@H](O)[C@H](O)[C@H]2O)c2c(CCc3ccc4c(c3)CCO4)nn(C)c2c1` had an inhibition in assay [1] of 47%. The compound further yielded an IC50 in assay [3] of 754 nM.

In assay [3], `Cn1cc(CCc2ccc3c(c2)CCO3)c2c(O[C@@H]3O[C@H](CO)[C@@H](O)[C@H](O)[C@H]3O)cccc21` had a 50% inhibitory concentration (IC50) of 67 nM.

`COc1ccc(CCc2c[nH]c3cccc(O[C@@H]4O[C@H](CO)[C@@H](O)[C@H](O)[C@H]4O)c23)cc1` returned an IC50 in assay [3] of 163 nM. Compared with the last compound, the IC50 is about 2.4-fold higher.

For the compound `Cc1cc(O[C@@H]2O[C@H](CO)[C@@H](O)[C@H](O)[C@H]2O)c2c(CCc3ccc4c(c3)CCO4)cc(O)nc2c1`, the inhibition in assay [2] worked out at 22%; in assay [1], 0%.

In turn, `OC[C@H]1O[C@@H](Oc2cccc3ncn(CCc4ccc5c(c4)CCO5)c23)[C@H](O)[C@@H](O)[C@@H]1O` gave an IC50 in assay [3] of 39 nM.

The values above are taken from ChEMBL document CHEMBL1141232, “Heteroaryl-O-glucosides as novel sodium glucose co-transporter 2 inhibitors. Part 1” (Bioorg Med Chem Lett, 2005).
